Results from ChEMBL document CHEMBL3596195, “Novel cajaninstilbene acid derivatives as antibacterial agents” (Eur J Med Chem, 2015).
Values after ≈ are worked out from the molar mass of the structure shown.

Columns and labels:
Staphylococcus aureus [1] = assay: Antibacterial activity against methicillin-resistant Staphylococcus aureus ATCC513045 assessed as bacterial growth inhibition after 24 hrs by broth dilution method; type: functional; conditions: ATCC513045, 24 h
[2] = system: Staphylococcus epidermidis; assay: Ratio of norfloxacin MIC to compound MIC for Staphylococcus epidermidis ATCC12228 after 24 hrs by broth dilution method; type: functional
Staphylococcus aureus [3] = assay: Antibacterial activity against methicillin-resistant Staphylococcus aureus ATCC523512 assessed as bacterial growth inhibition after 24 hrs by broth dilution method; type: functional; conditions: ATCC523512, 24 h
RAW264.7 = assay: Cytotoxicity against mouse RAW264.7 cells assessed as inhibition of cell viability after 72 hrs by MTT assay; type: cell-based; conditions: RAW264.7, 72 h
Outline: (§1)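 Mouse RAW 264.7 macrophages grown in DMEM with 10% FBS, 2 mM L-glutamine and penicillin/streptomycin at 37 °C, 5% CO2. Seeded at 10,000 cells/well for 12 h. Compound diluted 1000× from DMSO stock into 1% FBS medium (DMSO under 0.1%), over a concentration gradient, 72 h exposure. MTT formazan dissolved in DMSO for 45 min, absorbance read at 562 nm. Quadruplicate wells, at least three runs (N = 12).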

Staphylococcus aureus [4] = assay: Antibacterial activity against Staphylococcus aureus ATCC25923 assessed as bacterial growth inhibition after 24 hrs by broth dilution method; type: functional; conditions: ATCC25923, 24 h
Staphylococcus aureus [5] = assay: Antibacterial activity against methicillin-resistant Staphylococcus aureus ATCC43300 assessed as bacterial growth inhibition after 24 hrs by broth dilution method; type: functional; conditions: ATCC43300, 24 h
[6] = Cytotoxicity against mouse RAW264.7 cells assessed as cell viability at 8 ug/ml after 72 hrs by MTT assay; type: cell-based; conditions: read-out: Activity; outline: as §1
Staphylococcus aureus [7] = assay: Antibacterial activity against methicillin-resistant Staphylococcus aureus ATCC52056 assessed as bacterial growth inhibition after 24 hrs by broth dilution method; type: functional; conditions: ATCC52056, 24 h
[8] = Selectivity index, ratio of IC50 for mouse RAW264.7 cells to MIC for Staphylococcus aureus ATCC25923; type: toxicity; conditions: read-out: Selectivity Index
Outline: (§2)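 SI = IC50 in mouse RAW 264.7 macrophages divided by broth-dilution MIC. For cytotoxicity, cells in DMEM/10% FBS/2 mM L-glutamine were seeded at 10,000/well for 12 h. They were then dosed across a concentration gradient in 1% FBS medium with DMSO below 0.1% for 72 h. Read-out was MTT, absorbance 562 nm, 4 wells × at least 3 runs.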

[9] = Selectivity index, ratio of IC50 for mouse RAW264.7 cells to MIC for methicillin-resistant Staphylococcus aureus ATCC52056; type: toxicity; conditions: read-out: Selectivity Index; outline: as §2
[10] = Selectivity index, ratio of IC50 for mouse RAW264.7 cells to MIC for Staphylococcus epidermidis ATCC12228; type: toxicity; conditions: read-out: Selectivity Index; outline: as §2
Staphylococcus aureus [11] = assay: Ratio of penicillin MIC to compound MIC for Staphylococcus aureus ATCC25923 after 24 hrs by broth dilution method; type: functional
Staphylococcus aureus [12] = assay: Antibacterial activity against methicillin-resistant Staphylococcus aureus ATCC515992 assessed as bacterial growth inhibition after 24 hrs by broth dilution method; type: functional; conditions: ATCC515992, 24 h
[13] = Selectivity index, ratio of IC50 for mouse RAW264.7 cells to MIC for methicillin-resistant Staphylococcus aureus ATCC510019; type: toxicity; conditions: read-out: Selectivity Index; outline: as §2
[14] = Selectivity index, ratio of IC50 for mouse RAW264.7 cells to MIC for methicillin-resistant Staphylococcus aureus ATCC523512; type: toxicity; conditions: read-out: Selectivity Index; outline: as §2
[15] = Selectivity index, ratio of IC50 for mouse RAW264.7 cells to MIC for methicillin-resistant Staphylococcus aureus ATCC515992; type: toxicity; outline: as §2
[16] = Selectivity index, ratio of IC50 for mouse RAW264.7 cells to MIC for methicillin-resistant Staphylococcus aureus ATCC513045; type: toxicity; conditions: read-out: Selectivity Index; outline: as §2
Proteus vulgaris = assay: Antibacterial activity against Proteus vulgaris ATCC49101 assessed as bacterial growth inhibition after 24 hrs by broth dilution method; type: functional; conditions: ATCC49101, 24 h
Pseudomonas aeruginosa = assay: Antibacterial activity against Pseudomonas aeruginosa ATCC2785 assessed as bacterial growth inhibition after 24 hrs by broth dilution method; type: functional; conditions: ATCC2785, 24 h
Staphylococcus aureus [17] = assay: Antibacterial activity against methicillin-resistant Staphylococcus aureus ATCC51033 assessed as bacterial growth inhibition after 24 hrs by broth dilution method; type: functional; conditions: ATCC51033, 24 h
[18] = Selectivity index, ratio of IC50 for mouse RAW264.7 cells to MIC for methicillin-resistant Staphylococcus aureus ATCC43300; type: toxicity; conditions: read-out: Selectivity Index; outline: as §2
Staphylococcus aureus [19] = assay: Antibacterial activity against methicillin-resistant Staphylococcus aureus ATCC425055 assessed as bacterial growth inhibition after 24 hrs by broth dilution method; type: functional; conditions: ATCC425055, 24 h
Escherichia coli = assay: Antibacterial activity against Escherichia coli ATCC25922 assessed as bacterial growth inhibition after 24 hrs by broth dilution method; type: functional; conditions: ATCC25922, 24 h
Staphylococcus aureus [20] = assay: Antibacterial activity against methicillin-resistant Staphylococcus aureus ATCC62202 assessed as bacterial growth inhibition after 24 hrs by broth dilution method; type: functional; conditions: ATCC62202, 24 h
[21] = Selectivity index, ratio of IC50 for mouse RAW264.7 cells to MIC for Bacillus subtilis ATCC6633; type: toxicity; conditions: read-out: Selectivity Index; outline: as §2
[22] = Selectivity index, ratio of IC50 for mouse RAW264.7 cells to MIC for methicillin-resistant Staphylococcus aureus ATCC62202; type: toxicity; conditions: read-out: Selectivity Index; outline: as §2
Staphylococcus aureus [23] = assay: Antibacterial activity against methicillin-resistant Staphylococcus aureus ATCC510019 assessed as bacterial growth inhibition after 24 hrs by broth dilution method; type: functional; conditions: ATCC510019, 24 h
Bacillus subtilis = assay: Antibacterial activity against Bacillus subtilis ATCC6633 assessed as bacterial growth inhibition after 24 hrs by broth dilution method; type: functional; conditions: ATCC6633, 24 h
[24] = Selectivity index, ratio of IC50 for mouse RAW264.7 cells to MIC for methicillin-resistant Staphylococcus aureus ATCC425055; type: toxicity; conditions: read-out: Selectivity Index; outline: as §2
[25] = Selectivity index, ratio of IC50 for mouse RAW264.7 cells to MIC for methicillin-resistant Staphylococcus aureus ATCC51033; type: toxicity; conditions: read-out: Selectivity Index; outline: as §2
[26] = system: Staphylococcus epidermidis; assay: Antibacterial activity against Staphylococcus epidermidis ATCC12228 assessed as bacterial growth inhibition after 24 hrs by broth dilution method; type: functional; conditions: ATCC12228, 24 h

| SMILES | MIC (Staphylococcus aureus [1]) | MIC (Staphylococcus aureus [3]) | MIC (Staphylococcus aureus [4]) | MIC (Staphylococcus aureus [5]) | MIC (Staphylococcus aureus [7]) | MIC (Staphylococcus aureus [12]) | MIC (Proteus vulgaris) | MIC (Pseudomonas aeruginosa) | MIC (Staphylococcus aureus [17]) | MIC (Staphylococcus aureus [19]) | MIC (Escherichia coli) | MIC (Staphylococcus aureus [20]) | MIC (Staphylococcus aureus [23]) | MIC (Bacillus subtilis) | MIC [26] | further results |
| --- | --- | --- | --- | --- | --- | --- | --- | --- | --- | --- | --- | --- | --- | --- | --- | --- |
| COc1cc(/C=C/c2ccccc2F)c(C(=O)O)c(O)c1CC=C(C)C | 2 µg/mL (≈ 5.61 µM) | 2 µg/mL (≈ 5.61 µM) | 4 µg/mL (≈ 11.2 µM) | 1 µg/mL (≈ 2.81 µM) | 2 µg/mL (≈ 5.61 µM) | 2 µg/mL (≈ 5.61 µM) | > 64 µg/mL | > 64 µg/mL | 1 µg/mL (≈ 2.81 µM) | 0.5 µg/mL (≈ 1.4 µM) | 64 µg/mL (≈ 180 µM) | 0.5 µg/mL (≈ 1.4 µM) | 2 µg/mL (≈ 5.61 µM) | 0.5 µg/mL (≈ 1.4 µM) | 1 µg/mL (≈ 2.81 µM) | Ratio [2]: 8; IC50 (RAW264.7): 24.7 µg/mL (≈ 69.3 µM); viability at 72 h, 8 ug/ml [6]: 92.7%; selectivity ratio [8]: 6.17; selectivity ratio [9]: 12.3; selectivity ratio [10]: 6.17; Ratio (Staphylococcus aureus [11]): 64; selectivity ratio [13]: 12.3; selectivity ratio [14]: 6.17; selectivity ratio [15]: 12.3; selectivity ratio [16]: 6.17; selectivity ratio [18]: 6.17; selectivity ratio [21]: 6.17; selectivity ratio [22]: 6.17; selectivity ratio [24]: 6.17; selectivity ratio [25]: 6.17 |
| COc1cc(/C=C/c2cccc(F)c2)c(C(=O)O)c(O)c1CC=C(C)C | 2 µg/mL (≈ 5.61 µM) | 2 µg/mL (≈ 5.61 µM) | 4 µg/mL (≈ 11.2 µM) | 1 µg/mL (≈ 2.81 µM) | 0.5 µg/mL (≈ 1.4 µM) | 1 µg/mL (≈ 2.81 µM) | > 64 µg/mL | > 64 µg/mL | 1 µg/mL (≈ 2.81 µM) | 2 µg/mL (≈ 5.61 µM) | > 128 µg/mL | 0.5 µg/mL (≈ 1.4 µM) | 1 µg/mL (≈ 2.81 µM) | 0.5 µg/mL (≈ 1.4 µM) | 2 µg/mL (≈ 5.61 µM) | Ratio [2]: 8; IC50 (RAW264.7): 20.2 µg/mL (≈ 56.6 µM); viability at 72 h, 8 ug/ml [6]: 91.7%; selectivity ratio [8]: 5.04; selectivity ratio [9]: 40.3; selectivity ratio [10]: 5.04; Ratio (Staphylococcus aureus [11]): 64; selectivity ratio [13]: 20.2; selectivity ratio [14]: 5.04; selectivity ratio [15]: 20.2; selectivity ratio [16]: 5.04; selectivity ratio [18]: 5.04; selectivity ratio [21]: 5.04; selectivity ratio [22]: 5.04; selectivity ratio [24]: 5.04; selectivity ratio [25]: 5.04 |
| COc1cc(/C=C/c2cccc(C#N)c2)c(C(=O)O)c(O)c1CC=C(C)C | 4 µg/mL (≈ 11 µM) | 2 µg/mL (≈ 5.5 µM) | 4 µg/mL (≈ 11 µM) | 8 µg/mL (≈ 22 µM) | 4 µg/mL (≈ 11 µM) | 2 µg/mL (≈ 5.5 µM) | > 64 µg/mL | > 64 µg/mL | 2 µg/mL (≈ 5.5 µM) | 1 µg/mL (≈ 2.75 µM) | > 128 µg/mL | 0.5 µg/mL (≈ 1.38 µM) | 2 µg/mL (≈ 5.5 µM) | 16 µg/mL (≈ 44 µM) | 2 µg/mL (≈ 5.5 µM) | – |
| COc1cc(O)c(C(=O)O)c(/C=C/c2ccccc2)c1 | > 128 µg/mL | > 128 µg/mL | > 128 µg/mL | > 128 µg/mL | 128 µg/mL (≈ 474 µM) | > 128 µg/mL | > 128 µg/mL | > 128 µg/mL | > 128 µg/mL | > 128 µg/mL | > 128 µg/mL | 128 µg/mL (≈ 474 µM) | > 128 µg/mL | 64 µg/mL (≈ 237 µM) | > 128 µg/mL | – |
| COC(=O)c1c(/C=C/c2ccc(C(F)(F)F)cc2)cc(OC)c(CC=C(C)C)c1O | 128 µg/mL (≈ 304 µM) | 64 µg/mL (≈ 152 µM) | 64 µg/mL (≈ 152 µM) | > 128 µg/mL | 128 µg/mL (≈ 304 µM) | > 128 µg/mL | > 128 µg/mL | > 128 µg/mL | > 128 µg/mL | 64 µg/mL (≈ 152 µM) | > 128 µg/mL | 128 µg/mL (≈ 304 µM) | > 128 µg/mL | 128 µg/mL (≈ 304 µM) | 64 µg/mL (≈ 152 µM) | – |
| COC(=O)c1c(/C=C/c2ccc(F)cc2F)cc(OC)c(CC=C(C)C)c1O | > 128 µg/mL | 64 µg/mL (≈ 165 µM) | > 128 µg/mL | > 128 µg/mL | 128 µg/mL (≈ 330 µM) | > 128 µg/mL | > 128 µg/mL | > 128 µg/mL | 128 µg/mL (≈ 330 µM) | 128 µg/mL (≈ 330 µM) | > 128 µg/mL | 64 µg/mL (≈ 165 µM) | > 128 µg/mL | 128 µg/mL (≈ 330 µM) | 64 µg/mL (≈ 165 µM) | – |
| COC(=O)c1c(/C=C/c2ccc(Cl)cc2)cc(OC)c(CC=C(C)C)c1O | > 128 µg/mL | > 128 µg/mL | > 128 µg/mL | > 128 µg/mL | > 128 µg/mL | > 128 µg/mL | > 128 µg/mL | > 128 µg/mL | > 128 µg/mL | > 128 µg/mL | > 128 µg/mL | 128 µg/mL (≈ 331 µM) | > 128 µg/mL | > 128 µg/mL | 128 µg/mL (≈ 331 µM) | – |
